Assay results published in ChEMBL document CHEMBL1145814, “Antiretroviral activity of semisynthetic derivatives of glycopeptide antibiotics” (J Med Chem, 2003).
In brackets after ≈: the same amount, converted by molar mass.

What was measured:
CCRF-CEM = experiment: Inhibitory concentration against proliferation of human T-lymphocytic (CEM) cells; type: functional, cell-based; conditions: Homo sapiens, CCRF-CEM
In short: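 (5–7.5) × 10^4 cells per well were incubated with test compound at 37 °C in a humidified CO2 atmosphere. L1210 murine leukemia cells grew for 48 h, and CEM and Molt4/clone 8 human lymphocytes grew for 72 h. Cells were then counted with a Coulter counter. IC50 is the concentration inhibiting proliferation by 50%.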

[1] = system: Human immunodeficiency virus 1; experiment: Effective concentration of compound required to protect human T-lymphocytic cells against the cytopathogenicity of HIV-1; type: functional, organism-based; conditions: Human immunodeficiency virus 1
[2] = system: Human immunodeficiency virus 2; experiment: Concentration required to protect human T-lymphocytic cells against the cytopathogenicity of HIV-2; type: functional, organism-based; conditions: Human immunodeficiency virus 2
Mus musculus [3] = species: Mus musculus; experiment: Minimal inhibitory concentration required to cause a microscopic detectable alteration of C3H/3T3 embryo murine fibroblast cell morphology; type: functional
In short: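 Uninfected C3H/3T3 murine embryo fibroblast cultures were exposed to test compound and checked microscopically for changes in cell morphology. The MIC is the concentration causing a microscopically detectable alteration of morphology.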

Mus musculus [4] = species: Mus musculus; experiment: Effective concentration of compound required to protect C3H/3T3 embryo murine fibroblasts against the MSV induced transformation; type: functional, organism-based; conditions: Mus musculus, C3H/3T3
In short: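 Monolayer murine embryo fibroblast C3H/3T3 cultures were infected with Moloney murine sarcoma virus at 75 focus-forming units and cultured with test compound. Transformation was examined microscopically on day 6 postinfection. EC50 is the concentration protecting cells against MSV-induced transformation by 50%.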

Row | IC50 (CCRF-CEM) | EC50 [1] | EC50 [2] | SMILES | MIC (Mus musculus [3]) | EC50 (Mus musculus [4])
1 | > 100 µM | 4.5 µM | 4.5 µM | CC(C)CC(C(=O)NC1C(=O)NC(CC(N)=O)C(=O)NC2C(=O)NC3C(=O)NC(C(=O)N[C@@H](C(=O)O)c4cc(O)c(CN5CCN(Cc6ccc(-c7ccccc7)cc6)CC5)c(O)c4-c4cc3ccc4O)C(O)c3ccc(cc3)Oc3cc2cc(c3O)Oc2ccc(cc2Cl)C1O)N(C)C(=O)OC(C)(C)C (some centres not stated) | > 100 µM | 8.4 µM
2 | 229 µM | 13 µM | 17 µM | CNC(=O)[C@@H]1NC(=O)C2NC(=O)C(NC(=O)C3NC(=O)C4NC(=O)C(Cc5ccc(c(Cl)c5)Oc5cc3cc(c5O)Oc3ccc(cc3Cl)C2O)NC(=O)C(NC(=O)OC(C)(C)C)c2ccc(O)c(c2)Oc2cc(O)cc4c2)c2ccc(O)c(c2)-c2c(O)cc(O)cc21 (some centres not stated) | > 100 µM | 11 µM
3 | > 250 µM | 13 µM | 20 µM | CC(C)(C)OC(=O)NC1C(=O)NC2Cc3ccc(c(Cl)c3)Oc3cc4cc(c3O)Oc3ccc(cc3Cl)C(O)C3NC(=O)C(NC(=O)C4NC(=O)C(NC2=O)c2cc(O)cc(c2)Oc2cc1ccc2O)c1ccc(O)c(c1)-c1c(O)cc(O)cc1[C@H](C(=O)O)NC3=O (some centres not stated) | > 100 µM | 12 µM
4 | > 250 µM | 12 µM | 8 µM | O=C(NC1C(=O)NC2Cc3ccc(c(Cl)c3)Oc3cc4cc(c3O)Oc3ccc(cc3Cl)C(O)C3NC(=O)C(NC(=O)C4NC(=O)C(NC2=O)c2cc(O)cc(c2)Oc2cc1ccc2O)c1ccc(O)c(c1)-c1c(O)cc(O)cc1[C@H](C(=O)O)NC3=O)OCc1ccccc1 (some centres not stated) | > 100 µM | 11 µM
5 | > 250 µM | 15 µM | 37 µM | NC1Cc2ccc(c(Cl)c2)Oc2cc3cc(c2O)Oc2ccc(cc2Cl)C(O)C2NC(=O)C(NC(=O)C3NC(=O)C(c3cc(O)cc(Oc4cc(C5NC(=S)N(c6ccccc6)C5=O)ccc4O)c3)NC1=O)c1ccc(O)c(c1)-c1c(O)cc(O)cc1[C@H](C(=O)O)NC2=O (some centres not stated) | > 100 µM | 27 µM
6 | 220 µM | 6 µM | 8 µM | O=C1NC2C(=O)NC3C(=O)NC4C(=O)NC(C(=O)N[C@@H](C(=O)O)c5cc(O)cc(O)c5-c5cc4ccc5O)C(O)c4ccc(c(Cl)c4)Oc4cc3cc(c4O)Oc3ccc(cc3Cl)CC1NC(=O)C(/N=C(\S)Nc1ccccc1)c1ccc(O)c(c1)Oc1cc(O)cc2c1 (some centres not stated) | 100 µM (≈ 133 µg/mL) | 7.5 µM
7 | 21 µM | 2.6 µM | 5.8 µM | CCCCCCCCCCNC(=O)[C@@H]1NC(=O)C2NC(=O)C(NC(=O)C3NC(=O)C4NC(=O)C(Cc5ccc(c(Cl)c5)Oc5cc3cc(c5O)Oc3ccc(cc3Cl)C2O)NC(=O)C(N)c2ccc(O)c(c2)Oc2cc(O)cc4c2)c2ccc(O)c(c2)-c2c(O)cc(O)cc21 (some centres not stated) |  | 
8 | 114 µM | 17 µM | 15 µM | O=C(NC1C(=O)NC2Cc3ccc(c(Cl)c3)Oc3cc4cc(c3O)Oc3ccc(cc3Cl)C(O)C3NC(=O)C(NC(=O)C4NC(=O)C(NC2=O)c2cc(O)cc(c2)Oc2cc1ccc2O)c1ccc(O)c(c1)-c1c(O)cc(O)cc1[C@H](C(=O)O)NC3=O)OCC1c2ccccc2-c2ccccc21 (some centres not stated) | 100 µM (≈ 142 µg/mL) | 10 µM
9 | > 250 µM | 25 µM | 37 µM | NC1C(=O)NC2Cc3ccc(c(Cl)c3)Oc3cc4cc(c3O)Oc3ccc(cc3Cl)C(O)C3NC(=O)C(NC(=O)C4NC(=O)C(NC2=O)c2cc(O)cc(c2)Oc2cc1ccc2O)c1ccc(O)c(c1)-c1c(cc(O)c(CNC2C4CC5CC(C4)CC2C5)c1O)[C@H](C(=O)O)NC3=O (some centres not stated) | 100 µM (≈ 136 µg/mL) | 5.6 µM
10 | 81 µM | 3.5 µM | 22 µM | CCCCc1ccc(CNC2C(Oc3c4cc5cc3Oc3ccc(cc3Cl)C(O)C3NC(=O)C(NC(=O)C5NC(=O)C5NC(=O)C(Cc6ccc(cc6)O4)NC(=O)C(NC)c4ccc(O)c(c4)Oc4cc(O)c(Cl)c5c4)c4ccc(O)c(c4)-c4c(cc(O)c(CN5CCN(Cc6ccc(-c7ccccc7)cc6)CC5)c4O)[C@H](C(=O)O)NC3=O)OC(C(=O)O)C(O)C2O)cc1 (some centres not stated) | > 20 µM | 6.9 µM
11 | 88 µM | 17 µM | 7.8 µM | CNC(=O)[C@@H]1NC(=O)C2NC(=O)C(NC(=O)C3NC(=O)C4NC(=O)C(Cc5ccc(c(Cl)c5)Oc5cc3cc(c5O)Oc3ccc(cc3Cl)C2O)NC(=O)C(NC(=O)OC23CC5CC(CC(C5)C2)C3)c2ccc(O)c(c2)Oc2cc(O)cc4c2)c2ccc(O)c(c2)-c2c(O)cc(O)cc21 (some centres not stated) | 100 µM (≈ 139 µg/mL) | 8.7 µM
12 | 60 µM | 2.5 µM | 6 µM | CCCCCCCCCCCCCCCCCCNCc1c(O)cc2c(c1O)-c1cc(ccc1O)C1NC(=O)C3NC(=O)C4NC(=O)C(Cc5ccc(c(Cl)c5)Oc5cc3cc(c5O)Oc3ccc(cc3Cl)C(O)C(NC1=O)C(=O)N[C@H]2C(=O)NC)NC(=O)C(N)c1ccc(O)c(c1)Oc1cc(O)cc4c1 (some centres not stated) | 100 µM (≈ 149 µg/mL) | 4.7 µM
13 | 22 µM | 4.5 µM | 7.8 µM | CCCCCCCCCCCCCCCCCCNCc1c(O)cc2c(c1O)-c1cc(ccc1O)C1NC(=O)C3NC(=O)C4NC(=O)C(Cc5ccc(c(Cl)c5)Oc5cc3cc(c5O)Oc3ccc(cc3Cl)C(O)C(NC1=O)C(=O)N[C@H]2C(=O)O)NC(=O)C(N)c1ccc(O)c(c1)Oc1cc(O)cc4c1 (some centres not stated) | 100 µM (≈ 148 µg/mL) | 1.7 µM

Further lines, the compound ahead of its results:

Row | SMILES | IC50 (CCRF-CEM) | EC50 [1] | EC50 [2] | MIC (Mus musculus [3]) | EC50 (Mus musculus [4])
14 | COC(=O)[C@H]1NC(=O)C2NC(=O)C(NC(=O)[C@@H]3NC(=O)[C@H]4NC(=O)[C@H](NC(=O)[C@H](N)c5ccc(O)c(c5)Oc5cc4cc(O)c5C)[C@H](O)c4ccc(cc4)Oc4cc3cc(c4O)Oc3ccc(cc3)[C@H]2O[C@@H]2C[C@@H](N)[C@@H](O)[C@@H](C)O2)c2ccc(O)c(c2)-c2c(O)cc(O)cc21 | > 100 µM | > 50 µM | > 250 µM | > 100 µM | 52 µM
15 | CN[C@H](CC(C)C)C(=O)N[C@H]1C(=O)N[C@@H](CC(N)=O)C(=O)N[C@H]2C(=O)N[C@H]3C(=O)N[C@H](C(=O)N[C@H](C(=O)O)c4cc(O)cc(O)c4-c4cc3ccc4O)[C@H](O)c3ccc(c(Cl)c3)Oc3cc2cc(c3O[C@@H]2O[C@H](CO)[C@@H](O)[C@H](O)[C@H]2O[C@H]2C[C@](C)(NCc3ccc(-c4ccc(Cl)cc4)cc3)C(O)[C@H](C)O2)Oc2ccc(cc2Cl)[C@H]1O (some centres not stated) [listing 1 of 2 here] |  |  |  |  | 7.7 µM
16 | CN[C@H](CC(C)C)C(=O)N[C@H]1C(=O)N[C@@H](CC(N)=O)C(=O)N[C@H]2C(=O)N[C@H]3C(=O)N[C@H](C(=O)N[C@H](C(=O)O)c4cc(O)cc(O)c4-c4cc3ccc4O)[C@H](O)c3ccc(c(Cl)c3)Oc3cc2cc(c3O[C@@H]2O[C@H](CO)[C@@H](O)[C@H](O)[C@H]2O[C@H]2C[C@](C)(NCc3ccc(-c4ccc(Cl)cc4)cc3)C(O)[C@H](C)O2)Oc2ccc(cc2Cl)[C@H]1O (some centres not stated) [listing 2 of 2 here] |  |  |  | > 25 µM | 
17 | CN[C@H](CC(C)C)C(=O)N[C@H]1C(=O)N[C@@H](CC(N)=O)C(=O)N[C@H]2C(=O)N[C@H]3C(=O)N[C@H](C(=O)N[C@H](C(=O)NCc4ccc(-c5ccc(Cl)cc5)cc4)c4cc(O)cc(O)c4-c4cc3ccc4O)[C@H](O)c3ccc(c(Cl)c3)Oc3cc2cc(c3O[C@@H]2O[C@H](CO)[C@@H](O)[C@H](O)[C@H]2O[C@H]2C[C@](C)(N)C(O)[C@H](C)O2)Oc2ccc(cc2Cl)[C@H]1O (some centres not stated) [listing 1 of 2 here] |  |  |  |  | > 2 µM
18 | CN[C@H](CC(C)C)C(=O)N[C@H]1C(=O)N[C@@H](CC(N)=O)C(=O)N[C@H]2C(=O)N[C@H]3C(=O)N[C@H](C(=O)N[C@H](C(=O)NCc4ccc(-c5ccc(Cl)cc5)cc4)c4cc(O)cc(O)c4-c4cc3ccc4O)[C@H](O)c3ccc(c(Cl)c3)Oc3cc2cc(c3O[C@@H]2O[C@H](CO)[C@@H](O)[C@H](O)[C@H]2O[C@H]2C[C@](C)(N)C(O)[C@H](C)O2)Oc2ccc(cc2Cl)[C@H]1O (some centres not stated) [listing 2 of 2 here] |  |  |  | 20 µM (≈ 33 µg/mL) | 
19 | NC(=O)C[C@@H]1NC(=O)C(N)C(O)c2ccc(c(Cl)c2)Oc2cc3cc(c2O)Oc2ccc(cc2)C(O)C2NC(=O)C(NC(=O)C3NC1=O)c1ccc(O)c(c1)-c1c(O)cc(O)cc1[C@H](C(=O)O)NC2=O (some centres not stated) | > 250 µM | 115 µM | > 250 µM | > 100 µM | > 100 µM
20 | COC(=O)[C@@H]1NC(=O)C2NC(=O)C(NC(=O)C3NC(=O)C4NC(=O)C(NC(=O)C(N)c5ccc(O)c(c5)Oc5cc4cc(O)c5C)C(O)c4ccc(cc4)Oc4cc3cc(c4O)Oc3ccc(cc3)C2O)c2ccc(O)c(c2)-c2c(O)cc(O)cc21 (some centres not stated) | > 100 µM | 25 µM | > 50 µM | > 100 µM | 19 µM
21 | NC1C(=O)NC2Cc3ccc(c(Cl)c3)Oc3cc4cc(c3O)Oc3ccc(cc3Cl)C(O)C(C(=O)O)NC(=O)C(c3ccc(O)c(-c5c(O)cc(O)cc5[C@@H](N)C(=O)O)c3)NC(=O)C4NC(=O)C(NC2=O)c2cc(O)cc(c2)Oc2cc1ccc2O (some centres not stated) | > 250 µM | 22 µM | 32 µM | > 100 µM | 14 µM
22 | NC(=O)CC1NC(=O)C(N)C(O)c2ccc(c(Cl)c2)Oc2cc3cc(c2O)Oc2ccc(cc2)C(O)C2NC(=O)C(NC(=O)C3NC1=O)c1ccc(O)c(c1)-c1c(cc(O)c(CNC3C4CC5CC(C4)CC3C5)c1O)[C@H](C(=O)O)NC2=O (some centres not stated) | > 250 µM | 22 µM | 40 µM | > 100 µM | 47 µM
23 | COC(=O)[C@@H]1NC(=O)C2NC(=O)C(NC(=O)C(NC(=O)OC(C)(C)C)c3cc(Oc4ccc(CC(NC(=O)OCc5ccccc5)C(=O)O)cc4Cl)c(O)c(c3)Oc3ccc(cc3Cl)C2O)c2ccc(O)c(c2)-c2c(O)cc(O)cc21 (some centres not stated) | > 250 µM | 17 µM | 17 µM | > 100 µM | 87 µM
